Source: PubChem
In the library only some 1.9% were active in any assay of this set; here they are far more common.
core dimer inh = HCV core protein dimerization inhibition; inhibition, % at 5 µM; 300,000 compounds, 0.33% hits; TR-FRET GST/Flag-core106 dimerization, 1536-well; AID 1899;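 active = inhibition above the mean of all tested compounds plus 3 SD, set per screening campaign, cut at about 45% in these data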
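Assay system: tagged HCV core106 pair (GST and Flag); medium: KF-containing HEPES buffer, pH 7.45, DTT, CHAPS, BSA; also added: Eu donor and XL665 acceptor anti-tag antibodies; dosing: 5 µM single dose; timing: compound-protein-antibody incubation 4 h at 22.5 °C; signal: TR-FRET 671 and 617 nm emission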
NadD inh = NadD (S. aureus) enzyme inhibition | purified NadD enzyme, colorimetric absorbance read-out | inhibition, % at 20 µM | 360,000 compounds, 0.78% hits | AID 602399; in the data active = inhibition above about 26%
DSG3 Ab inh = blocks pemphigus antibody binding to human desmoglein-3. P32926. DSG3-coupled beads, scFv-anti-DSG3-GFP binding, flow cytometry; active compounds read low. binding (percent of control), % at 10 µM. 310,000 compounds, 0.48% hits;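 active = binding more than 3 SD below its plate's average and above zero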;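 note: hits lower antibody fragment binding to DSG3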
Rce1 inh = yeast Ras-converting enzyme inhibition; 290,000 compounds, 0.27% hits; yeast membranes, quenched prenylated peptide cleavage fluorescence; calls only;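 active = fall in fluorescence gain of 50% or more versus controls, with final raw signal at or below 3038400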;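 note: plate controls were neutral control wells for no effect and wells lacking membranes for full effect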
Target sequence (Q03530 whole entry, looked up): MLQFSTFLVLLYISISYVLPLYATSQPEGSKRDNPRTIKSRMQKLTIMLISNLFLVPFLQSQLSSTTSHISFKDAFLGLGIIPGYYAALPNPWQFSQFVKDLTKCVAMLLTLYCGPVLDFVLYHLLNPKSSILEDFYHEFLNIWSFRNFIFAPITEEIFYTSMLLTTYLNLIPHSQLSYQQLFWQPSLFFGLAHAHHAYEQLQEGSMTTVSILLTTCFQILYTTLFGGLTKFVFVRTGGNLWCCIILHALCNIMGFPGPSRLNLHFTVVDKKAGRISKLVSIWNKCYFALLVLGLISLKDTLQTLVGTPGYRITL
TbMetRS inhib = Trypanosoma brucei MetRS inhibition. purified T. brucei MetRS, ATP depletion, Kinase-Glo luminescence. inhibition, % at 11.9 µM. 360,000 compounds, 0.4% hits;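 active = inhibition above a per-plate cutoff of the control wells' mean inhibition plus 3 SD, cut at about 5.5% in these data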;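 note: 0% = DMSO wells median and 100% = median of wells with control inhibitor compound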
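Material – parasite MetRS enzyme · Medium – HEPES-MgCl2-KCl buffer plus DTT, spermine, BSA, pyrophosphatase · Reagent – ATP, methionine and E. coli bulk tRNA substrates · Times – 15 min enzyme-compound preincubation, 2 h reaction, 10 min detection, 25 °C · Measured by – luminescence of leftover ATP · Evaluation – percent inhibition relative to median high and low control wells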
NadD conf = NadD (S. aureus) inhibition, single concentration confirmation | shares compounds with NadD inh | purified S. aureus NadD, colorimetric enzyme assay | inhibition, % at 20 µM | 2,000 compounds, 13% hits | AID 624309; in the data active = inhibition mostly above about 42%, no sharp cut-off; inactive = mostly below about 42%
* = called active by the depositor; i = inactive; x = not tested or not shown.

SMILES	core dimer inh	NadD inh	DSG3 Ab inh	Rce1 inh	TbMetRS inhib	NadD conf
Cc1cccc(N(CC(=O)NC2CCCC2)C(=O)c2cc3cc4cccc(C)c4nc3s2)c1C	-4.8	39.9*	91.1	i	-0.4	10.2
Cc1[nH]n(-c2ccc(Br)cc2)c(=O)c1C=Nc1ccc(S(=O)(=O)Nc2nccs2)cc1	14.0	42.0*	119.9	i	-1.9	40.1
Cc1ccc(NC(=O)COc2cccnc2[N+](=O)[O-])cc1S(=O)(=O)N1CCCCC1	6.3	-6.1	x	i	-0.2	x
O=C(Cc1cn2ccsc2n1)Nc1nc2c(s1)CN(Cc1ccccc1)CC2	38.3	35.2*	102.0	i	0.1	6.1
COc1ccc(NC(=O)c2cn(-c3ccccc3)nc2-c2ccncc2)cc1	0.3	12.7	98.2	i	0.1	x
C=C(CN(C)C)C(=O)c1cc(C)ccc1C	x	31.6*	87.9	x	0.3	45.6
COc1ccc(Cl)cc1C(=O)Nc1ccc2c(c1)OCCO2	x	-8.4	96.6	i	-0.6	x
CC(C)=CCC/C(C)=C/CNC(=O)C[C@H]1C[C@H](C(=O)N(C(C)C)C(C)C)[C@@]2(C)c3[nH]c4cc(-c5ccco5)ccc4c3CCN2C1=O	x	33.5*	90.1	x	-1.2	-1.6
CC(=O)c1ccc(-n2c(SCC(=O)c3c[nH]c4ccccc34)nc3ccccc3c2=O)cc1	9.8	36.8*	93.1	x	2.5	27.1
Oc1cccc(-n2nnnc2SCc2ccccc2F)c1	10.4	-7.3	100.4	i	-0.9	x
c1ccc(-c2ccc(C3=Nn4c(nnc4-c4cc(-c5ccccc5)n[nH]4)SC3)cc2)cc1	18.6	43.7*	91.6	i	-0.3	5.0
O=C(Cc1ccccc1)N1CCC(c2nc3ccccc3[nH]2)CC1	2.4	-2.2	95.3	i	5.1	x
CCOC1=C2CN(S(=O)(=O)c3ccc(C)cc3)[C@@H](c3cccc4ccccc34)C[C@H]2[C@H]2C(=O)N(c3ccccc3)C(=O)[C@H]2C1	x	11.1	x	x	-0.5	x
Cc1cc(C)nc(SCC(=O)N/N=C/c2cccc([N+](=O)[O-])c2)n1	-5.0	-0.5	98.5	i	1.0	x
Cc1cc(C(=O)N/N=C/c2ccc(-c3ccc([N+](=O)[O-])cc3Cl)o2)n[nH]1	-11.0	39.8*	88.0	i	0.8	8.1
O=C(COc1ccccc1)Nc1ccc2[nH]c(=O)[nH]c2c1	-2.8	4.8	98.1	x	-0.1	x
CCC(=O)N1C(=O)CCN(C(C)=O)c2ccccc21	-4.6	35.7*	94.1	i	1.2	8.6
Cc1ccc(-c2csc(/C=C3\SC(C)C(=O)N3CC(=O)Nc3ccccc3F)n2)cc1 (configuration not stated)	12.0	31.9*	89.5	i	-0.2	14.6
Nc1c(C(=O)c2ccccc2)oc2ccc(Br)cc12	-7.1	-0.7	89.9	i	0.6	x
Cc1nnc(NC(=O)c2sc3nc(-c4cccs4)cc(C(F)(F)F)c3c2N)s1	0.6	30.1*	132.6	i	-1.7	-3.0
Nc1nc(SCC(=O)N2N=C3/C(=C\c4ccco4)CCCC3C2c2ccco2)n[nH]1 (configuration not stated)	x	8.1	x	x	-0.1	x
CCc1ccc(C(=O)COC(=O)c2cccc(N3C(=O)c4c(C)nc5ccccc5c4C3=O)c2)cc1	30.3	36.3*	93.7	i	-0.6	2.7
O=C(N[C@H]1C/C=C\C[C@H](CC(=O)N(CCO)Cc2ccccc2)C(=O)N[C@H](Cc2c[nH]c3ccccc23)COC1=O)OCC1c2ccccc2-c2ccccc21	x	32.4*	83.4	x	-0.2	17.3
COc1ccc(C2CC(c3ccccc3)=NN2C(=O)CN2N=NC3C(=O)N(c4cccc(F)c4)C(=O)C32)cc1 (configuration not stated)	39.6	40.5*	98.1	i	1.8	8.5
CN(c1ccc(C(=O)NC2CCCC2)cc1)S(=O)(=O)c1ccc(Cl)cc1	0.9	-8.6	104.0	i	-0.7	x
COc1ccccc1N1CSC2=C(C#N)C(c3ccc(SC)cc3)CC(=O)N2C1 (configuration not stated)	13.1	35.1*	106.0	i	-0.3	38.7
Cc1sc2ncnc(N3CCC(C(=O)Nc4ccc(Cl)c(Cl)c4)CC3)c2c1C	x	41.6*	x	x	-0.2	8.9
